{"data": "Measured values gathered from unrelated publications", "organism": "Mycobacterium tuberculosis", "observed": "microbial growth", "note": "Each line is one published result; the experiments were not run side by side."}
{"SMILES": "O=C1C(=NNc2nc(-c3ccccc3)cs2)C(N=Cc2ccccc2Cl)=NN1c1ccccc1", "test": "resazurin", "test system": "H37RV", "MIC": "25 µg/mL"}
{"SMILES": "CC1SC2(CCCCC2)N(NC(=O)c2[nH]c3ccc(Cl)cc3c2-c2ccccc2)C1=O (stereo not drawn)", "test system": "ATCC27294 H37RV", "MIC": "250 µM"}
{"SMILES": "Cc1ccc(C)n1-c1ccc(-c2nnc(-c3ccc(N(C)C)cc3)[nH]2)cc1", "test": "broth dilution", "test system": "H37RV", "setting": "21 days", "MIC": "16 µg/mL"}
{"SMILES": "CO[C@H]1/C=C/O[C@@]2(C)Oc3c(C)c(O)c4c(O)c(c(/C=N/N5CCN(C)CC5)c(O)c4c3C2=O)NC(=O)/C(C)=C\\C=C\\[C@H](C)[C@H](O)[C@@H](C)[C@@H](O)[C@@H](C)[C@H](OC(C)=O)[C@@H]1C", "test system": "H37RA", "MIC": "0.008 µg/mL"}
{"SMILES": "Cc1c(Cc2ccccc2Cl)c(=O)n2c([nH]c3ccccc32)c1C#N", "test": "broth dilution", "test system": "H37RV", "MIC": "> 128 µg/mL"}
{"SMILES": "C[C@@H]([C@H](N)C(=O)N[C@H](C(=O)O)[C@H]1O[C@@H](n2ccc(=O)[nH]c2=O)[C@H](O)[C@@H]1O)[C@H](O)c1ccc(O)cn1", "test system": "H37RV", "setting": "14 days", "MIC": "> 50 µg/mL"}
{"SMILES": "COC(=O)c1cc(-c2cccc(NC(=O)Nc3ccc(C)cc3)c2)on1", "test system": "ATCC27294 H37RV", "setting": "7 days", "MIC": "0.5 µg/mL"}
{"SMILES": "CC(=O)O[C@H]1C[C@@]2(C)[C@@H](C[C@@H](O)[C@H]3[C@@]4(C)CC[C@@H](O)[C@@H](C)[C@@H]4CC[C@@]32C)/C1=C(\\CCC=C(C)C)C(=O)O", "test": "resazurin", "test system": "H37RA", "setting": "14 days", "MIC": "4 µg/mL"}
{"SMILES": "CC(C)[C@H]1CO[C@]23CCN(Cc4ccccc4)C[C@H]2CCC(=O)N13", "test": "resazurin", "test system": "H37RV", "setting": "7 days", "MIC": "5.73 µM"}
{"SMILES": "O=C(Nc1ccc2c(c1)OC(F)(F)O2)Nc1ccc(Cl)c(C(F)(F)F)c1", "test system": "H37RV", "MIC": "2 µM"}
{"SMILES": "O=C1C(Cl)=C(Cl)C(=O)c2ccccc21", "test system": "H37RV", "setting": "14 days", "MIC": "10 µg/mL"}
{"SMILES": "C=CCOc1cc(O)cc(O)c1C(=O)[C@@H](C)CC", "test": "broth dilution", "test system": "H37RV", "MIC": "100 µg/mL"}
{"SMILES": "O=C(Nc1cccc(-c2cc(C(=O)O)no2)c1)Nc1ccc(Cl)c(Cl)c1", "test system": "ATCC27294 H37RV", "setting": "7 days", "MIC": "64 µg/mL"}
{"SMILES": "Cc1ccc(C)n1-c1ccc(-c2nnc(-c3c(Cl)cccc3Cl)[nH]2)cc1", "test": "broth dilution", "test system": "H37RV", "setting": "21 days", "MIC": "8 µg/mL"}
{"SMILES": "CC1CC(C)(C)CC2(C1)SC(C)C(=O)N2NC(=O)c1[nH]c2ccc(Cl)cc2c1-c1ccccc1 (stereo not drawn)", "test system": "ATCC27294 H37RV", "MIC": "1000 µM"}
{"SMILES": "COC(=O)c1cc(-c2cccc(NC(=S)Nc3ccc(OC)cc3)c2)on1", "test system": "ATCC27294 H37RV", "setting": "7 days", "MIC": "2 µg/mL"}
{"SMILES": "Cc1ccc(C)n1-c1ccc(-c2nnc(-c3ccccc3Cl)[nH]2)cc1", "test": "broth dilution", "test system": "H37RV", "setting": "21 days", "MIC": "8 µg/mL"}
{"SMILES": "OCN(CO)c1nc(N(CO)CO)nc(N(CO)CO)n1", "test system": "H37RV", "setting": "7 days", "MIC": "8 to 16 µg/mL"}
{"SMILES": "COc1cccc(C=NC2=NN(c3ccccc3)C(=O)C2=NNc2nc(-c3ccccc3)cs2)c1", "test": "resazurin", "test system": "H37RV", "MIC": "12.5 µg/mL"}
{"SMILES": "Cc1ccc(C)n1-c1ccc(-c2nnc(-c3ccc(Br)cc3)[nH]2)cc1", "test": "broth dilution", "test system": "H37RV", "setting": "21 days", "MIC": "2 µg/mL"}
{"SMILES": "C[C@H]1COC2(CCN(c3nc(=O)c4cc(C(F)(F)F)cc([N+](=O)[O-])c4s3)CC2)O1", "test": "resazurin", "test system": "H37RV", "MIC": "< 0.39 µM"}
{"SMILES": "Cc1ccc2nc(C)c(C(=O)NCc3cccc(S(F)(F)(F)(F)F)c3)n2c1", "test system": "H37RV", "setting": "5 days", "MIC": "0.2 µM"}
{"SMILES": "CCCCCCC/C=C\\C(O)C#CC#CC(=O)CCOC (stereo not drawn)", "test": "resazurin", "test system": "ATCC35801 ERDMAN", "setting": "7 days", "MIC": "> 60 µg/mL"}
{"SMILES": "CO[C@H]1/C=C/O[C@@]2(C)Oc3c(C)c(O)c4c(O)c(c(/C=N/N5CCN(C)CC5)c(O)c4c3C2=O)NC(=O)/C(C)=C\\C=C\\[C@H](C)[C@H](O)[C@@H](C)[C@@H](O)[C@@H](C)[C@H](OC(C)=O)[C@@H]1C", "test system": "H37RV", "MIC": "0.85 µg/mL"}
{"SMILES": "COC(=O)c1cc(-c2cccc(NC(=O)Nc3ccc(Cl)cc3)c2)on1", "test system": "ATCC27294 H37RV", "setting": "7 days", "MIC": "2 µg/mL"}
{"SMILES": "CO[C@H]1/C=C/O[C@@]2(C)Oc3c(C)c(O)c4c(O)c(c(/C=N/N5CCN(C)CC5)c(O)c4c3C2=O)NC(=O)/C(C)=C\\C=C\\[C@H](C)[C@H](O)[C@@H](C)[C@@H](O)[C@@H](C)[C@H](OC(C)=O)[C@@H]1C", "test system": "H37RV", "setting": "5 days", "MIC": "0.003 µM"}
{"SMILES": "O=c1nc(N2CCN(CC3CCCCC3)CC2)sc2c([N+](=O)[O-])cc(C(F)(F)F)cc12", "test": "resazurin", "test system": "H37RV", "MIC": "0.002 µM"}
{"SMILES": "CCc1nc2ccc(Cl)cn2c1C(=O)NCc1ccc(S(F)(F)(F)(F)F)cc1", "test system": "H37RV", "setting": "5 days", "MIC": "0.014 µM"}
{"SMILES": "O=C(CCNS(=O)(=O)c1ccc([N+](=O)[O-])cc1)N1CCN(C(c2ccc(F)cc2)c2ccc(F)cc2)CC1", "test system": "ATCC27294 H37RV", "MIC": "25 µg/mL"}
{"SMILES": "O=C1C(=NNc2nc(-c3ccccc3)cs2)C(N=Cc2ccc([N+](=O)[O-])cc2)=NN1c1ccccc1", "test": "resazurin", "test system": "H37RV", "setting": "5 days", "MIC": "50.5 µM"}
{"SMILES": "O=C(NN1C(=O)CSC12CCCCC2)c1[nH]c2ccc(Cl)cc2c1-c1ccccc1", "test system": "ATCC27294 H37RV", "MIC": "16 µM"}
{"SMILES": "CCCCCCC/C=C\\[C@H](O)C#CC#C[C@@H](O)CC", "test": "resazurin", "test system": "ATCC35801 ERDMAN", "setting": "7 days", "MIC": "49.5 µg/mL"}
{"SMILES": "O=C1C(=NNc2nc(-c3ccccc3)cs2)C(N=Cc2ccccc2)=NN1c1ccccc1", "test": "resazurin", "test system": "H37RV", "setting": "5 days", "MIC": "13.9 µM"}
{"SMILES": "COC(=O)c1cc(-c2cccc(NC(=O)Nc3cccc(Cl)c3Cl)c2)on1", "test system": "ATCC27294 H37RV", "setting": "7 days", "MIC": "0.5 µg/mL"}
{"SMILES": "N#Cc1cc(C(F)(F)F)cc2c(=O)nc(N3CCN(CC4CC4)CC3)sc12", "test": "resazurin", "test system": "H37RV", "MIC": "> 2 µM"}
{"SMILES": "NNC(=O)c1ccncc1", "test": "resazurin", "test system": "H37RV", "MIC": "0.8 µM"}
{"SMILES": "NNC(=O)c1ccncc1", "test system": "ATCC27294 H37RV", "MIC": "0.05 µg/mL"}
{"SMILES": "CN(CC[C@H](N)CC(=O)N[C@H]1C=C[C@H](n2ccc(N)nc2=O)O[C@@H]1C(=O)O)C(=N)N", "test system": "H37RA", "MIC": "> 50 µM"}
{"SMILES": "CCOC(=O)c1cc(-c2cccc(NC(=O)Nc3ccc(Cl)c(Cl)c3)c2)on1", "test system": "ATCC27294 H37RV", "setting": "7 days", "MIC": "1 µg/mL"}
{"SMILES": "C[C@H]1COc2c(N3CCN(C)CC3)c(F)cc3c(=O)c(C(=O)O)cn1c23", "test": "resazurin", "test system": "H37RA", "setting": "14 days", "MIC": "0.12 µg/mL"}
{"SMILES": "NNC(=O)c1ccncc1", "MIC": "0.03 µg/mL"}
{"SMILES": "O=C1COCCN1c1ccc(CO[C@@H]2COc3nc([N+](=O)[O-])cn3C2)cc1", "test system": "H37RV", "MIC": "0.4 to 0.8 µg/mL"}
{"SMILES": "CCCC1CCC2(CC1)SC(C)C(=O)N2NC(=O)c1[nH]c2ccc(Cl)cc2c1-c1ccccc1 (stereo not drawn)", "test system": "ATCC27294 H37RV", "MIC": "1000 µM"}
{"SMILES": "CO[C@H]1/C=C/O[C@@]2(C)Oc3c(C)c(O)c4c(O)c(c(/C=N/N5CCN(C)CC5)c(O)c4c3C2=O)NC(=O)/C(C)=C\\C=C\\[C@H](C)[C@H](O)[C@@H](C)[C@@H](O)[C@@H](C)[C@H](OC(C)=O)[C@@H]1C", "test": "resazurin", "test system": "H37RV", "setting": "7 days", "MIC": "0.061 µM"}
{"SMILES": "COc1ccc(Cc2c(C)c(C#N)c3[nH]c4ccccc4n3c2=O)cc1", "test": "broth dilution", "test system": "H37RV", "MIC": "0.25 µg/mL"}
{"SMILES": "c1ccc(-c2nc3cc(Nc4nccn4-c4cc(NC5CCCC5)ncn4)ccc3[nH]2)cc1", "test system": "W4", "MIC": "> 20 µM"}
{"SMILES": "CN(C)c1ccc(C=NC2=NN(c3ccccc3)C(=O)C2=NNc2nc(-c3ccccc3)cs2)cc1", "test": "resazurin", "test system": "H37RV", "MIC": "6.25 µg/mL"}
{"SMILES": "COC(=O)c1cc(-c2cccc(NC(=O)Nc3cccc(Cl)c3)c2)on1", "test system": "ATCC27294 H37RV", "setting": "7 days", "MIC": "0.5 µg/mL"}
{"SMILES": "O=C(NN1C(=O)CSC12CCC(c1ccccc1)CC2)c1[nH]c2ccc(Cl)cc2c1-c1ccccc1 (stereo not drawn)", "test system": "ATCC27294 H37RV", "MIC": "3.9 µM"}
{"SMILES": "C[C@@H](O)[C@H]1C(=O)N2C(C(=O)O)=C(SCCN=CN)C[C@H]12", "test": "resazurin", "test system": "H37RA", "setting": "14 days", "MIC": "16 µg/mL"}
{"SMILES": "CCOC(=O)c1nnn(-c2cccc(NC(=O)Nc3ccc(Cl)c(Cl)c3)c2)c1C", "test system": "ATCC27294 H37RV", "setting": "7 days", "MIC": "16 µg/mL"}
